From ChEMBL document CHEMBL2434860, “Nitroreductase-activated nitric oxide (NO) prodrugs” (Bioorg Med Chem Lett, 2013) come the findings set out here.

The subject of data set [1] is DLD-1. The data set can be described thus: Antiproliferative activity against human DLD1 cells assessed as cell viability at 75 uM after 72 hrs by MTT assay in presence of Escherichia coli NTR and NADPH relative to control. Type of data set: functional. The conditions noted are these: DLD-1, 72 h, read-out: Activity. Put shortly: (§1)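 DLD-1 human colon adenocarcinoma cells seeded at 3 × […] cells/well overnight in complete RPMI 1640. Treated with compound from DMSO stock (1% DMSO final), with or without E. coli nitroreductase (6 mg/2 mL DPBS stock) and NADPH (0.5 mM stock in DPBS). Incubated 72 h at 37 °C. MTT added for 4 h, formazan dissolved in DMSO, absorbance read at 570 nm for viability.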
In general terms: Tetrazolium dyes change colour on reduction, which living cells bring about.

For data set [2], the system named is DLD-1. In words: Antiproliferative activity against human DLD1 cells assessed as cell viability at 75 uM after 72 hrs by MTT assay in absence of Escherichia coli NTR and presence of NADPH. In kind it is functional. The conditions noted are these: DLD-1, 72 h, read-out: Activity. Put shortly:
as §1

A short description of data set [3]: Stability of the compound in phosphate buffer at pH 7.0 assessed as nitric oxide release at 50 uM after 1 hr by chemiluminescence assay in absence of Escherichia coli NTR and presence of NADPH. The following applies: pH 7, 1 h. In kind it is physicochemical. Put shortly:
(§2)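 Compound at 50 µM was incubated at 37 °C in pH 7.0 phosphate buffer with NADPH, with or without E. coli nitroreductase. After 1 h, an aliquot was injected into a chemiluminescence NO analyser (argon carrier) whose reservoir held NaI/acetic acid, so nitrite was also counted as NO. The signal was calibrated against NaNO2 standards. Values are averages of two independent runs.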

Data set [4] can be described thus: Prodrug conversion in phosphate buffer at pH 7.0 assessed as Escherichia coli NTR-mediated decomposition measuring nitric oxide release at 50 uM after 1 hr by chemiluminescence assay in presence of NADPH. In kind it is physicochemical. The following applies: pH 7, 1 h. Put shortly:
as §2

The nature of data set [5]: Prodrug conversion in phosphate buffer at pH 7.0 assessed as Escherichia coli NTR-mediated decomposition measuring compound remaining at 50 uM after 1 hr by HPLC analysis in presence of NADPH. Type of data set: physicochemical. The following applies: pH 7, 1 h. Put shortly:
(§3)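 Compound at 50 µM (from a 10 mM DMSO stock) was stirred at 37 °C in pH 7.0 phosphate buffer with NADPH, with or without E. coli nitroreductase; the blank had no enzyme. After 1 h, an aliquot was analysed by reverse-phase C-18 HPLC (70% MeCN:H2O, 1 mL/min) for compound remaining. Values are averages of two independent runs.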

The nature of data set [6]: Stability of the compound in phosphate buffer at pH 7.0 assessed as compound remaining at 50 uM after 1 hr by HPLC analysis in absence of Escherichia coli NTR and presence of NADPH. In kind it is physicochemical. The following applies: pH 7, 1 h. Put shortly: as §3
Data set [7] concerns DLD-1. In words: Antiproliferative activity against human DLD1 cells assessed as cell viability at 100 uM after 72 hrs by MTT assay in presence of Escherichia coli NTR and NADPH (reference value: 107.4%). Type of data set: functional. The following applies: DLD-1, 72 h, read-out: Activity. Put shortly:
as §1

The subject of data set [8] is DLD-1. In words: Antiproliferative activity against human DLD1 cells assessed as cell viability at 50 uM after 72 hrs by MTT assay in presence of Escherichia coli NTR and NADPH (reference value: 107.4%). The following applies: DLD-1, 72 h, read-out: Activity. In kind it is functional. Put shortly: as §1
For data set [9], the system named is DLD-1. The data set can be described thus: Antiproliferative activity against human DLD1 cells assessed as cell viability at 100 uM after 72 hrs by MTT assay in absence of Escherichia coli NTR and NADPH (reference value: 107.4%). Type of data set: functional. The conditions noted are these: DLD-1, 72 h, read-out: Activity. Put shortly:
as §1

For data set [10], the system named is DLD-1. The data set can be described thus: Antiproliferative activity against human DLD1 cells assessed as cell viability at 50 uM after 72 hrs by MTT assay in absence of Escherichia coli NTR and NADPH (reference value: 107.4%). Type of data set: functional. The following applies: DLD-1, 72 h, read-out: Activity. Put shortly:
as §1

Data set [11] concerns DLD-1. In words: Antiproliferative activity against human DLD1 cells assessed as cell viability at 25 uM after 72 hrs by MTT assay in absence of Escherichia coli NTR and NADPH (reference value: 107.4%). In kind it is functional. The following applies: DLD-1, 72 h, read-out: Activity. Put shortly:
as §1

Data set [12] relates to DLD-1. The data set can be described thus: Cytotoxicity against human DLD1 cells assessed as cell viability at 25 uM after 72 hrs by MTT assay in presence of Escherichia coli NTR and NADPH (reference value: 107.4%). In kind it is functional. The following applies: DLD-1, 72 h, read-out: Activity. Put shortly: as §1
Data set [13] is described as follows: Half life in aqueous buffer assessed as nitric oxide release at pH 7.4. In kind it is physicochemical.
Data set [14] deals with HeLa. In words: Cytotoxicity against human HeLa cells assessed as cell viability at 25 uM after 72 hrs by MTT assay in presence of Escherichia coli NTR and NADPH (reference value: 67.2%). Type of data set: functional. The following applies: read-out: Activity.
The subject of data set [15] is HeLa. In words: Cytotoxicity against human HeLa cells assessed as cell viability at 10 uM after 72 hrs by MTT assay in presence of Escherichia coli NTR and NADPH (reference value: 67.2%). Type of data set: functional. The conditions noted are these: read-out: Activity.
In data set [16] the test system is HeLa. In words: Cytotoxicity against human HeLa cells assessed as cell viability at 1 uM after 72 hrs by MTT assay in presence of Escherichia coli NTR and NADPH (reference value: 67.2%). In kind it is functional. The conditions noted are these: read-out: Activity.
The test system of data set [17] is HeLa. In words: Cytotoxicity against human HeLa cells assessed as cell viability at 25 uM after 72 hrs by MTT assay in absence of Escherichia coli NTR and NADPH (reference value: 88.2%). Type of data set: functional. The conditions noted are these: read-out: Activity.
Data set [18] deals with HeLa. In words: Cytotoxicity against human HeLa cells assessed as cell viability at 1 uM after 72 hrs by MTT assay in absence of Escherichia coli NTR and NADPH (reference value: 88.2%). In kind it is functional. The following applies: read-out: Activity.
The test system of data set [19] is HeLa. In words: Cytotoxicity against human HeLa cells assessed as cell viability at 10 uM after 72 hrs by MTT assay in absence of Escherichia coli NTR and NADPH (reference value: 88.2%). In kind it is functional. The conditions noted are these: read-out: Activity.
In data set [20] the test system is DLD-1. In words: Antiproliferative activity against human DLD1 cells assessed as cell viability at 10 uM after 72 hrs by MTT assay in presence of Escherichia coli NTR and NADPH (reference value: 86.3%). The conditions noted are these: DLD-1, 72 h, read-out: Activity. Type of data set: functional. Put shortly: as §1
The subject of data set [21] is DLD-1. The data set can be described thus: Antiproliferative activity against human DLD1 cells assessed as cell viability at 1 uM after 72 hrs by MTT assay in presence of Escherichia coli NTR and NADPH (reference value: 86.3%). In kind it is functional. The following applies: DLD-1, 72 h, read-out: Activity. Put shortly: as §1
The test system of data set [22] is DLD-1. In words: Antiproliferative activity against human DLD1 cells assessed as cell viability at 25 uM after 72 hrs by MTT assay in absence of Escherichia coli NTR and presence of NADPH (reference value: 74.8%). Type of data set: functional. The conditions noted are these: DLD-1, 72 h, read-out: Activity. Put shortly:
as §1

Data set [23] concerns DLD-1. The data set can be described thus: Antiproliferative activity against human DLD1 cells assessed as cell viability at 10 uM after 72 hrs by MTT assay in absence of Escherichia coli NTR and presence of NADPH (reference value: 74.8%). Type of data set: functional. The conditions noted are these: DLD-1, 72 h, read-out: Activity. Put shortly:
as §1

Data set [24] concerns DLD-1. In words: Antiproliferative activity against human DLD1 cells assessed as cell viability at 1 uM after 72 hrs by MTT assay in absence of Escherichia coli NTR and presence of NADPH (reference value: 74.8%). In kind it is functional. The following applies: DLD-1, 72 h, read-out: Activity. Put shortly: as §1
Data set [25] is described as follows: Prodrug conversion in phosphate buffer at pH 6.5 assessed as Escherichia coli NTR-mediated decomposition measuring nitric oxide release at 50 uM after 5 mins. Type of data set: physicochemical. The following applies: pH 6.5, 5 min. Put shortly:
(§4)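 Compound at 50 µM was reacted with E. coli nitroreductase and NADPH in phosphate buffer at pH 6.5 or at pH 7.4 (PBS), stirred at 37 °C. Aliquots were injected at set time points into a chemiluminescence NO analyser with an NaI/acetic acid reservoir, which also converts nitrite to NO. The signal was calibrated with NaNO2 standards.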

Data set [26] is described as follows: Prodrug conversion in phosphate buffer at pH 7.4 assessed as Escherichia coli NTR-mediated decomposition measuring nitric oxide release at 50 uM after 5 mins. In kind it is physicochemical. The conditions noted are these: pH 7.4, 5 min. Put shortly: as §4
The test system of data set [27] is HeLa. In words: Cytotoxicity against human HeLa cells assessed as cell viability after 72 hrs by MTT assay in presence of Escherichia coli NTR and NADPH. In kind it is functional, cell-based.
In data set [28] the test system is DLD-1. In words: Antiproliferative activity against human DLD1 cells assessed as cell viability at 25 uM after 72 hrs by MTT assay in presence of Escherichia coli NTR and NADPH (reference value: 86.3%). Type of data set: functional. The conditions noted are these: DLD-1, 72 h, read-out: Activity. Put shortly:
as §1

With `CN(C)/[N+]([O-])=N/OCc1ccc([N+](=O)[O-])cc1`, the viability at 75 µM in data set [1] was 32.2%; in [2] it was 74.7%. Also, the Stability result is recorded as “Stable” in data set [3], 60% in data set [5] and “Stable” in data set [6]. For the same compound, in data set [4], the Drug metabolism is 13.6 µM.
Turning to `O=[N+]([O-])c1ccc(CO/N=[N+](\[O-])N2CCCC2)cc1`, the viability at 75 µM in data set [1] turned out to be 48.5%; in data set [2], 68.6%. The Stability entry is listed as “Stable” in data set [3], 28% in data set [5] and “Stable” in data set [6]. Besides, the Drug metabolism in data set [4] was determined as 18.3 µM.
As to `O=C(OCc1ccc([N+](=O)[O-])cc1)c1ccccc1`, the results for the viability at 100 µM in data set [7] and in data set [9] were 50.5% and 84.5%, respectively. Besides, the viability at 50 µM was determined as 85.5% in [8] and 89.2% in [10]. Further, the viability at 25 µM in [11] is 98.3%; in data set [12] it was 93.4%. The Stability entry in data set [3] was “Stable”; in data set [5] it was 68%; in data set [6] it was “Stable”. Further, in [4], the Drug metabolism was 1.1 µM.
On to `[Na+].[O-]/N=[N+](\[O-])N1CCCC1`, for which the t1/2 in data set [13] worked out at 2 s.
Still for that read-out and setting: then `CCN(CC)/[N+]([O-])=N/[O-].[Na+]`, with 120 s.
On to `CCN(CC)/[N+]([O-])=N/OCc1ccc([N+](=O)[O-])cc1`, for which the viability at 75 µM in data set [1] was determined as 27.5%; in data set [2], 79.2%. The Stability entry in [3] is on record as “Stable”; in data set [5], 60%; in [6], “Stable”. Besides, the Drug metabolism in data set [4] came to 6.8 µM.
Regarding `CC1CCCCN1/[N+]([O-])=N/OCc1ccc([N+](=O)[O-])cc1` (configuration not stated), the viability at 25 µM in [14] was 6.9%; in [17] it was 24.6%; in data set [22] it was 63.7%; in [28], 12.5%. The viability at 10 µM in data set [15] was determined as 31.1%; in data set [19] it was 65.3%; in data set [20] it was 30.8%; in data set [23], 69.1%. For the same compound, the viability at 1 µM in data set [16] was 56.6%; in data set [18] it was 76.9%; in data set [21], 38.6%; in [24] it was 82.1%. Moreover, the Drug metabolism in data set [25] is 6 µM; in [26], 17 µM; in data set [4] it was 19.7 µM. Moreover, the Activity entry in [27] was “Dose-dependent effect”. Also, the viability at 75 µM in [1] was 10.2%; in data set [2], 53%. Also, the Stability entry is recorded as “Stable” in [3], 31% in [5] and “Stable” in data set [6].
As for `CN(C)/[N+]([O-])=N/[O-].[Na+]`, the t1/2 in data set [13] amounted to 24 s.
